Experiments:
[1] = Toxicity against human KB/VCR cells assessed as inhibition of cell growth at 25 uM incubated for 72 hrs by sulforhodamine B assay; assay type: cell-based; conditions: read-out: GI
[2] = Multidrug resistance reversal activity in human KB/VCR cells assessed as reduction in vinblastine IC50 at 25 uM incubated for 72 hrs by sulforhodamine B assay relative to untreated control; assay type: functional
Outline: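 KB/VCR cells seeded 24 h, then given vinblastine serial dilutions (0.125–1 μM) with or without 25 μM sample for 72 h at 37 °C, 5% CO2. Cells fixed in 10% TCA (4 °C, 1 h), stained 15 min with 0.4% SRB in 1% HOAc, dye dissolved in 10 mM Tris base, A510 read. Fold reversal = IC50 of drug alone / IC50 with sample.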

Row | Structure (SMILES) | inhibition at 72 h, 25 µM [1] [%] | Ratio IC50 [2]
1 | CCCCCCCCCC(=O)O[C@H]1[C@H](O[C@@H]2[C@@H](O)[C@H]3OC(=O)CCCCCCCCC[C@H](CCCCC)O[C@@H]4O[C@H](C)[C@H](O)[C@H](O)[C@H]4O[C@@H]3O[C@H]2C)O[C@@H](C)[C@H](O[C@@H]2O[C@@H](C)[C@H](OC(=O)[C@@H](C)CC)[C@@H](O)[C@H]2O)[C@H]1O[C@@H]1O[C@H](CO)[C@@H](O)[C@H](O)[C@H]1O | 96.7 | –
2 | CCCCC[C@H]1CCCCCCCCCC(=O)O[C@H]2[C@H](O[C@H]3[C@H](O1)O[C@H](C)[C@H](O)[C@@H]3O)O[C@@H](C)[C@H](O[C@@H]1O[C@@H](C)[C@H](O[C@@H]3O[C@@H](C)[C@H](OC(=O)[C@@H](C)CC)[C@@H](O)[C@H]3O)[C@@H](O[C@@H]3O[C@H](CO)[C@@H](O)[C@H](O)[C@H]3O)[C@H]1OC(=O)[C@@H](C)CC)[C@H]2O [MURUCOIDIN IV] | 97.5 | –
3 | CCCCC[C@H]1CCCCCCCCCC(=O)O[C@H]2[C@@H](O)[C@H](O[C@H]3[C@H](O1)O[C@H](C)[C@H](O)[C@@H]3O)O[C@@H](C)[C@@H]2O[C@@H]1O[C@@H](C)[C@H](O[C@@H]2O[C@@H](C)[C@H](OC(=O)[C@@H](C)CC)[C@@H](O)[C@H]2O)[C@@H](O[C@@H]2O[C@H](CO)[C@@H](O)[C@H](O)[C@H]2O)[C@H]1OC(=O)[C@@H](C)CC [MURUCOIDIN V] | 7.72 | 142.5
4 | CCCCCCCC(=O)O[C@H]1[C@H](O[C@@H]2[C@@H](O)[C@H]3OC(=O)CCCCCCCCC[C@H](CCCCC)O[C@@H]4O[C@H](C)[C@H](OC(C)=O)[C@H](O)[C@H]4O[C@@H]3O[C@H]2C)O[C@@H](C)[C@H](O[C@@H]2O[C@@H](C)[C@H](OC(=O)[C@@H](C)CC)[C@@H](O)[C@H]2O)[C@H]1O[C@@H]1O[C@H](CO)[C@@H](O)[C@H](O)[C@H]1O | 93.8 | –
5 | CCCCC[C@H]1CCCCCCCCCC(=O)O[C@H]2[C@@H](O)[C@H](O[C@H]3[C@H](O1)O[C@H](C)[C@H](O)[C@@H]3O)O[C@@H](C)[C@@H]2O[C@@H]1O[C@@H](C)[C@H](O[C@@H]2O[C@@H](C)[C@H](O)[C@@H](O)[C@H]2O)[C@@H](O[C@@H]2O[C@H](CO)[C@@H](O)[C@H](O)[C@H]2O)[C@H]1OC(=O)[C@@H](C)CC | -0.08 | 15.8
6 | CCCCC[C@H]1CCCCCCCCCC(=O)O[C@H]2[C@@H](O)[C@H](O[C@H]3[C@H](O1)O[C@H](C)[C@H](O)[C@@H]3O)O[C@@H](C)[C@@H]2O[C@@H]1O[C@@H](C)[C@H](O[C@@H]2O[C@@H](C)[C@H](OC(=O)[C@@H](C)CC)[C@@H](OC(=O)/C=C/c3ccccc3)[C@H]2O)[C@@H](O[C@@H]2O[C@H](CO)[C@@H](O)[C@H](O)[C@H]2O)[C@H]1OC(=O)[C@@H](C)CC | 91.1 | –
7 | CCCCC[C@H]1CCCCCCCCCC(=O)O[C@H]2[C@H](O[C@H]3[C@H](O1)O[C@H](C)[C@H](O)[C@@H]3OC(C)=O)O[C@@H](C)[C@H](O[C@@H]1O[C@@H](C)[C@H](O[C@@H]3O[C@@H](C)[C@H](OC(=O)[C@@H](C)CC)[C@@H](O)[C@H]3O)[C@@H](O[C@@H]3O[C@H](CO)[C@@H](O)[C@H](O)[C@H]3O)[C@H]1OC(=O)[C@@H](C)CC)[C@H]2O | 0.91 | 2.3
8 | CCCCCCCCCC(=O)O[C@H]1[C@H](O[C@@H]2[C@@H](O)[C@H]3OC(=O)CCCCCCCCC[C@H](CCCCC)O[C@@H]4O[C@H](C)[C@H](OC(C)=O)[C@H](O)[C@H]4O[C@@H]3O[C@H]2C)O[C@@H](C)[C@H](O[C@@H]2O[C@@H](C)[C@H](OC(=O)[C@@H](C)CC)[C@@H](O)[C@H]2O)[C@H]1O[C@@H]1O[C@H](CO)[C@@H](O)[C@H](O)[C@H]1O | 96.6 | –
9 | CCCCC[C@H]1CCCCCCCCCC(=O)O[C@H]2[C@H](O[C@H]3[C@H](O1)O[C@H](C)[C@H](OC(C)=O)[C@@H]3O)O[C@@H](C)[C@H](O[C@@H]1O[C@@H](C)[C@H](O[C@@H]3O[C@@H](C)[C@H](OC(=O)[C@@H](C)CC)[C@@H](O)[C@H]3O)[C@@H](O[C@@H]3O[C@H](CO)[C@@H](O)[C@H](O)[C@H]3O)[C@H]1OC(=O)[C@@H](C)CC)[C@H]2O | 97.8 | –
10 | CCCCC[C@@H](CCCCCCCCCC(=O)OC)O[C@@H]1O[C@H](C)[C@H](O)[C@H](O)[C@H]1O[C@@H]1O[C@@H](C)[C@H](O[C@@H]2O[C@@H](C)[C@H](O[C@@H]3O[C@@H](C)[C@H](OC(=O)[C@@H](C)CC)[C@@H](O)[C@H]3O)[C@@H](O[C@@H]3O[C@H](CO)[C@@H](O)[C@H](O)[C@H]3O)[C@H]2O)[C@@H](O)[C@H]1O | 0.23 | 2.5

Source: ChEMBL document CHEMBL3351612, “Merremins A-G, resin glycosides from Merremia hederacea with multidrug resistance reversal activity” (J Nat Prod, 2014)
